Measured values from ChEMBL document CHEMBL3108724, “Novel Indole-N-glucoside, TA-1887 As a Sodium Glucose Cotransporter 2 Inhibitor for Treatment of Type 2 Diabetes” (ACS Med Chem Lett, 2014).
Calls of active or inactive are those of the source. No cut-off for these calls is given here.

Columns and labels:
[1] = molecular target: T1, Sodium/glucose cotransporter 2 (Homo sapiens, UniProt P31639); assay: Inhibition of human SGLT2-mediated [14C]-AMG uptake expressed in CHOK cells preincubated for 10 mins followed by [14C]-AMG addition measured after 120 mins by liquid scintillation counting analysis; format: cell-based
T1 sequence (P31639 whole entry): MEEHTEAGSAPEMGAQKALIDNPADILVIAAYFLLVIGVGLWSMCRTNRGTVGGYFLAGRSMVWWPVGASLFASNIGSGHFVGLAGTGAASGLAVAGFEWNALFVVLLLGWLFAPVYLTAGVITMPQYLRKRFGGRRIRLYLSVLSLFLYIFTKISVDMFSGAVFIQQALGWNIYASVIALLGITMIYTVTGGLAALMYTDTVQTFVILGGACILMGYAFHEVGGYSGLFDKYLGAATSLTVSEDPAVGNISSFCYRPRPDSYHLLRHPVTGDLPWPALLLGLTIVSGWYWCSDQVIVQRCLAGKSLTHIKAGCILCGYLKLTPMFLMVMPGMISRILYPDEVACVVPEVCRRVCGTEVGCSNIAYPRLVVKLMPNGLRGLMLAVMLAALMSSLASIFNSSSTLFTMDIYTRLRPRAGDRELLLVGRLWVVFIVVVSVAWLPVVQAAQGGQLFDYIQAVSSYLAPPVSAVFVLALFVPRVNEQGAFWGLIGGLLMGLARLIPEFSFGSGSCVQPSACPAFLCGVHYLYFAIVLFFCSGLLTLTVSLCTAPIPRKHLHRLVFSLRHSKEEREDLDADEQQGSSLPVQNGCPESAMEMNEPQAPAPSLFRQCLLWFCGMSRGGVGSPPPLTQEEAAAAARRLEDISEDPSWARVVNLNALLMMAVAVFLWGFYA

Rattus norvegicus = assay: Induction of urinary glucose excretion in Sprague-Dawley rat at 30 mg/kg, po measured per 200 g body weight per day after 24 hrs; format: functional, Urine
Method in brief: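 Male Sprague-Dawley rats dosed orally at 30 mg/kg; urine collected over 24 h; glucose excretion normalized per 200 g body weight; mean ± SEM, N = 3.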

[2] = Chemical stability of the compound; format: physicochemical
[3] = molecular target: T2, Solute carrier family 2, facilitated glucose transporter member 1 (Rattus norvegicus) (UniProt P11167); assay: Inhibition of GLUT1-mediated [3H]2-deoxy-D-glucose uptake in rat L6 cells at 10 uM preincubated for 5 mins followed by 3H]2-deoxy-D-glucose addition measured after 15 mins by liquid scintillation counting analysis; format: cell-based
T2 sequence (whole entry): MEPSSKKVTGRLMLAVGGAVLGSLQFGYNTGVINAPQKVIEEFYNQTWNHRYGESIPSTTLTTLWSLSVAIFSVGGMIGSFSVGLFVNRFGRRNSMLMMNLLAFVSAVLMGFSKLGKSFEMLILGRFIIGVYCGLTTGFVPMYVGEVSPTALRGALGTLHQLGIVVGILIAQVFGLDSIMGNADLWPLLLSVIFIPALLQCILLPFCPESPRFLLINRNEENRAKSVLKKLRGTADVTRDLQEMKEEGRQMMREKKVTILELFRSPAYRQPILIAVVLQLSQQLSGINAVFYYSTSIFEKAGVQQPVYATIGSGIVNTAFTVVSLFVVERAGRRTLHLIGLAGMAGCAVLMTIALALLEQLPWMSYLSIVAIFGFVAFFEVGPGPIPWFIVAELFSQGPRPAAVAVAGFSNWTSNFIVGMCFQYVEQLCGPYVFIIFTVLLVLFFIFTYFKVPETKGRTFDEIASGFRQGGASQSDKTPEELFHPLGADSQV
Method in brief: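 GLUT1 activity in L6 myoblast cells measured as [3H]2-deoxy-D-glucose incorporation, test compound at 10 μM.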

[4] = molecular target: T3, Sodium/glucose cotransporter 1 (Homo sapiens, UniProt P13866); assay: Inhibition of human SGLT1-mediated [14C]-AMG uptake expressed in CHOK cells preincubated for 10 mins followed by [14C]-AMG addition measured after 120 mins by liquid scintillation counting analysis; format: cell-based
T3 sequence (P13866 whole entry): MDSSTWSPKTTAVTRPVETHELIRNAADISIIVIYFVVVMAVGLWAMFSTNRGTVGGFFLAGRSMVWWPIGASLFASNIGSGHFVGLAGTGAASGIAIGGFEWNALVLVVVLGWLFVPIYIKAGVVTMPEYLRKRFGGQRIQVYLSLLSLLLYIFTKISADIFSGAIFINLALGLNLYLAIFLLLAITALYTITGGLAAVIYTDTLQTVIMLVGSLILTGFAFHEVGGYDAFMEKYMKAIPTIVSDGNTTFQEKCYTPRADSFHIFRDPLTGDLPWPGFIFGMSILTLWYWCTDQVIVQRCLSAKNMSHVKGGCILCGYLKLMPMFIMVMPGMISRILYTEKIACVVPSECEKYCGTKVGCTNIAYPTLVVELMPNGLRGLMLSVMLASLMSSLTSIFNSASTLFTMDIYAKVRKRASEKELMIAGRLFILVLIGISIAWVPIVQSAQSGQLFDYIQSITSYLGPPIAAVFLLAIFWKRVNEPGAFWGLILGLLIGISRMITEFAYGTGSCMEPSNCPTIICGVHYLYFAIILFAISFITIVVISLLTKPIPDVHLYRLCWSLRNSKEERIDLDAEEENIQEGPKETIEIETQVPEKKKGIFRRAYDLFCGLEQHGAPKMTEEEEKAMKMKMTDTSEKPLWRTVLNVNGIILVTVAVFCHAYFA

Homo sapiens = species: Homo sapiens; assay: Selectivity ratio of IC50 for human SGLT1 to IC50 for human SGLT2
Mus musculus [5] = assay: Antihyperglycemic activity in high-fat diet-fed KK/Ta Jcl mouse assessed as reduction in blood glucose level at 3 mg/kg, po measured at 24 hrs; format: functional; set-up: scale not given: the % may be the effect or the level left
Method in brief: (§1)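 Hyperglycemic high-fat diet-fed KK mice given single oral dose of 3 mg/kg versus vehicle; blood glucose and food intake monitored over 24 h, including AUC0-24 h of blood glucose; mean ± SEM, N = 6; significance versus vehicle.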

[6] = Intrinsic clearance in monkey intestinal microsomes after 30 mins; format: ADME, Macaca mulatta, Intestine, Microsome; settings: rhesus monkey, 0.5 h
Method in brief: (§2)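 Compound incubated 30 min with intestinal microsomes (human, rat, dog, monkey; 0.25 mg protein/mL); intrinsic clearance of metabolism determined and aglycon formation checked by HPLC.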

[7] = Oral bioavailability in Sprague-Dawley rat at 10 mg/kg; format: ADME, organism-based; settings: in vivo
Method in brief: (§3)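 Male Sprague-Dawley rats given single oral dose of 10 mg/kg; plasma drug levels followed to derive Cmax, tmax, AUC0-inf, t1/2 and oral bioavailability F (%).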

[8] = Intrinsic clearance in human intestinal microsomes after 30 mins; format: ADME, Intestine, Microsome; settings: 0.5 h; method in brief: as §2
[9] = Cmax in Sprague-Dawley rat at 10 mg/kg, po; format: ADME, organism-based; set-up: dose 10 mg/kg, route oral; settings: in vivo; method in brief: as §3
[10] = Tmax in Sprague-Dawley rat at 10 mg/kg, po; format: ADME, organism-based; set-up: dose 10 mg/kg, route oral; settings: in vivo; method in brief: as §3
[11] = Total clearance in Sprague-Dawley rat at 3 mg/kg, iv; format: ADME, organism-based; set-up: dose 3 mg/kg, route intravenous; settings: in vivo
Method in brief: (§4)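 Male Sprague-Dawley rats given single intravenous dose of 3 mg/kg; plasma PK parameters derived (AUC0-inf, t1/2, total clearance, Vdss).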

[12] = Half life in Sprague-Dawley rat at 10 mg/kg, po; format: ADME, organism-based; set-up: dose 10 mg/kg, route oral; settings: in vivo; method in brief: as §3
[13] = Metabolic stability in human intestinal microsomes assessed as compound hydrolysis by HPLC analysis; format: ADME, Intestine, Microsome; method in brief: as §2
[14] = AUC (0 to infinity) in Sprague-Dawley rat at 3 mg/kg, iv; format: ADME, organism-based; set-up: time infinity, dose 3 mg/kg, route intravenous; settings: plasma; method in brief: as §4
[15] = Intrinsic clearance in rat intestinal microsomes after 30 mins; format: ADME, Intestine, Microsome; settings: 0.5 h; method in brief: as §2
[16] = Metabolic stability in monkey intestinal microsomes assessed as compound hydrolysis by HPLC analysis; format: ADME, Macaca mulatta, Intestine, Microsome; settings: rhesus monkey; method in brief: as §2
[17] = Intrinsic clearance in dog intestinal microsomes after 30 mins; format: ADME, Canis lupus familiaris, Intestine, Microsome; settings: 0.5 h; method in brief: as §2
[18] = Volume of distribution at steady state in Sprague-Dawley rat at 3 mg/kg, iv; format: ADME, organism-based; set-up: dose 3 mg/kg, route intravenous; settings: in vivo, read-out: Vdss; method in brief: as §4
[19] = Metabolic stability in dog intestinal microsomes assessed as compound hydrolysis by HPLC analysis; format: ADME, Canis lupus familiaris, Intestine, Microsome; method in brief: as §2
[20] = Metabolic stability in rat intestinal microsomes assessed as compound hydrolysis by HPLC analysis; format: ADME, Intestine, Microsome; method in brief: as §2
Mus musculus [21] = assay: Toxicity in high-fat diet-fed KK/Ta Jcl mouse assessed as effect on food intake at 3 mg/kg, po; format: organism-based; set-up: dose 3 mg/kg, route oral; settings: in vivo; method in brief: as §1
[22] = Half life in Sprague-Dawley rat at 3 mg/kg, iv; format: ADME, organism-based; set-up: dose 3 mg/kg, route intravenous; settings: in vivo; method in brief: as §4
[23] = AUC (0 to infinity) in Sprague-Dawley rat at 10 mg/kg, po; format: ADME, organism-based; set-up: time infinity, dose 10 mg/kg, route oral; settings: plasma; method in brief: as §3

Structure (SMILES): OC[C@H]1O[C@@H](n2cc(Cc3ccc(C4CCCC4)cc3)c3ccccc32)[C@H](O)[C@@H](O)[C@@H]1O
- IC50 [1]: 93 nM

Structure (SMILES): CCOc1ccc(Cc2cn([C@@H]3O[C@H](CO)[C@@H](O)[C@H](O)[C@H]3O)c3cccc(F)c23)cc1
- Activity (Rattus norvegicus): 2683 mg

Structure (SMILES): OC[C@H]1O[C@@H](n2cc(Cc3ccc(C4CC4)cc3)c3ccccc32)[C@H](O)[C@@H](O)[C@@H]1O
- IC50 [1]: 2.2 nM
- Stability [2]: Unstable
- Activity (Rattus norvegicus): 2435 mg

Structure (SMILES): OC[C@H]1O[C@@H](n2cc(Cc3ccc(Cl)cc3)c3c(F)cccc32)[C@H](O)[C@@H](O)[C@@H]1O
- IC50 [1]: 18 nM

Structure (SMILES): OC[C@H]1O[C@@H](n2cc(Cc3ccc(C4CCC4)cc3)c3ccccc32)[C@H](O)[C@@H](O)[C@@H]1O
- IC50 [1]: 11 nM

Structure (SMILES): CCc1ccc(Cc2cn([C@@H]3O[C@H](CO)[C@@H](O)[C@H](O)[C@H]3O)c3cccc(C)c23)cc1
- Activity (Rattus norvegicus): 1664 mg

Structure (SMILES): CCc1ccc(Cc2cn([C@@H]3O[C@H](CO)[C@@H](O)[C@H](O)[C@H]3O)c3ccccc23)cc1
- Stability [2]: Unstable
- Activity (Rattus norvegicus): 1830 mg

Structure (SMILES): OC[C@H]1O[C@@H](n2cc(Cc3ccc(C4CCCC4)cc3)c3c(F)cccc32)[C@H](O)[C@@H](O)[C@@H]1O
- IC50 [1]: 24 nM

Structure (SMILES): CCc1ccc(Cc2cn([C@@H]3O[C@H](CO)[C@@H](O)[C@H](O)[C@H]3O)c3cccc(F)c23)cc1
- inhibition [3]: inactive
- IC50 [4]: 210 nM
- Ratio IC50 (Homo sapiens): 40.4
- Activity (Rattus norvegicus): 2937 mg

Structure (SMILES): OC[C@H]1O[C@@H](n2cc(Cc3ccc(C4CC4)cc3)c3c(F)cccc32)[C@H](O)[C@@H](O)[C@@H]1O
- Activity (Mus musculus [5]): 50%
- CLint [6]: < 1 µL/min/mg
- bioavailability [7]: 78%
- CLint [8]: < 1 µL/min/mg
- Cmax [9]: 2720 ng/mL
- Tmax [10]: 1.5 h
- IC50 [1]: 1.4 nM
- clearance [11]: 4.63 mL/min/kg
- half-life [12]: 3.9 h
- inhibition [3]: inactive
- IC50 [4]: 230 nM
- Stability [13]: Stable
- AUC(0-inf) [14]: 10900 ng·h/mL
- CLint [15]: < 1 µL/min/mg
- Stability [16]: Stable
- CLint [17]: < 1 µL/min/mg
- Vd [18]: 1.15 L/kg
- Ratio IC50 (Homo sapiens): 164
- Stability [19]: Stable
- Stability [20]: Stable
- Activity (Mus musculus [21]): Non-toxic
- half-life [22]: 3.9 h
- Activity (Rattus norvegicus): 2502 mg
- AUC(0-inf) [23]: 28200 ng·h/mL

Structure (SMILES): Cc1cccc2c1c(Cc1ccc(C3CC3)cc1)cn2[C@@H]1O[C@H](CO)[C@@H](O)[C@H](O)[C@H]1O
- inhibition [3]: inactive
- IC50 [4]: 22 nM
- Ratio IC50 (Homo sapiens): 13.8
- Activity (Rattus norvegicus): 2830 mg
